Our source for the IC50, EC50 and inhibition values is ChEMBL document CHEMBL4041519, “Design, synthesis and SAR analysis of potent BACE1 inhibitors: Possible lead drug candidates for Alzheimer's disease” (Eur J Med Chem, 2017).

In general, IC50 refers to the concentration at which inhibition is half-maximal. The EC50 is the midpoint of the concentration-response curve. As usually defined, the inhibition is the percentage by which the read-out fell short of the control.

The target in test [1] is T1, Beta-secretase 1 (Homo sapiens, UniProt P56817). Nature of the test: Inhibition of recombinant human BACE1 (1 to 460 residues) expressed in baculovirus infected insect cells using rhodamine-EVNLDAEFK peptide as substrate measured after 60 mins by FRET assay. A digest of the protocol: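 Enzyme 1 U/mL in 50 mM sodium acetate pH 4.5 with 750 nM substrate (Swedish-mutant peptide, KM 20 µM); screening at 30, 10, 3, 1 and 0.3 µM, 3.3% DMSO final. Incubated in the dark at 25 °C, stopped with 2.5 M sodium acetate; fluorescence ex 545/em 585 nm. IC50 from nonlinear fit of RFU/h versus log concentration; mean of 3 experiments.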
T1 sequence (P56817 whole entry, the tested form may be a part): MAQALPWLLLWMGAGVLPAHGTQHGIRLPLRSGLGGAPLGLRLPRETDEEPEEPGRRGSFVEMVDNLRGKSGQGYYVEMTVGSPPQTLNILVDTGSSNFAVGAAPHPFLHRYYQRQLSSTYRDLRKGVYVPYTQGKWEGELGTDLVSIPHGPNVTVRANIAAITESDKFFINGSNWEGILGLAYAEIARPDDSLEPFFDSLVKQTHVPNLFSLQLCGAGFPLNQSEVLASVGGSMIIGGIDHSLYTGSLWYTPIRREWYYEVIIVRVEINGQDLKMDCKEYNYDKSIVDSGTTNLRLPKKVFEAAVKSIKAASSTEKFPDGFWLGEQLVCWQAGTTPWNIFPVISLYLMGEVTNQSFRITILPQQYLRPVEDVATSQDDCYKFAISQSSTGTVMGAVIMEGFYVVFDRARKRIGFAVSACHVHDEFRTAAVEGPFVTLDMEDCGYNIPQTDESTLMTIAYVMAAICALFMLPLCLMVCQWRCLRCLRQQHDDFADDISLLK

Test [2] addresses T1, Beta-secretase 1. The test can be described thus: Inhibition of BACE1 in human H4 cells expressing human APP K595N/M596L double mutant assessed as decrease in amyloid beta 42 and amyloid beta 40 level after overnight incubation by ELISA method. It counts as cell-based. Conditions: for inhibition: concentration not given here. In a few lines:
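H4 neuroglioma cells seeded 2x10^5 per well, grown 24 h (5% CO2, humidified), then exposed overnight to increasing compound concentrations; 1% DMSO negative control, R-flurbiprofen positive control. Supernatant Aβ42 and Aβ40 captured with biotinylated 4G8 plus C-terminal-specific rabbit antibodies, streptavidin magnetic beads, electrochemiluminescence readout. EC50 = concentration halving Aβ production; mean of ≥3 experiments ± SD.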

Turning to `O=C(Nc1cccc(-c2cnc(-c3c[nH]c4cc(F)ccc34)[nH]2)c1)c1cccnc1`, the IC50 at Beta-secretase 1 [1] was 130 nM. Besides, on Beta-secretase 1 [2], the EC50 is 410 nM and the inhibition was determined as 82%.
The matching figures for `Fc1ccc2nc(-c3cccc(-c4cnc(-c5c[nH]c6cc(F)ccc56)[nH]4)c3)[nH]c2c1`: 85 nM, 350 nM and 90%.
The corresponding values for `O=C(Nc1cccnc1)c1cccc(-c2cnc(-c3c[nH]c4ccccc34)[nH]2)c1` are 310 nM, 880 nM and 42%.
The matching figures for `Fc1ccc2nc(-c3cccc(-c4cnc(-c5c[nH]c6cc(OC(F)(F)F)ccc56)[nH]4)c3)[nH]c2c1`: 120 nM, 290 nM and 87%.
In the case of `Fc1ccc(-c2cnc(-c3cccc(-c4cnc(-c5c[nH]c6cc(F)ccc56)[nH]4)c3)[nH]2)cc1`, at Beta-secretase 1 [1], the IC50 is 75 nM. Moreover, at Beta-secretase 1 [2], the EC50 was found to be 810 nM and the inhibition came out at 86%.
The matching figures for `O=C(Nc1ccncc1)c1cccc(-c2cnc(-c3c[nH]c4ccccc34)[nH]2)c1`: 660 nM, 590 nM and 70%.
Take `O=C(Nc1ccccc1)c1cccc(-c2cnc(-c3c[nH]c4ccccc34)[nH]2)c1`: the IC50 on Beta-secretase 1 [1] came to 110 nM. On Beta-secretase 1 [2], the EC50 was 1210 nM and the inhibition was 64%.
Regarding `O=C(Nc1cccc(-c2cnc(-c3c[nH]c4ccccc34)[nH]2)c1)c1cccnc1`, the IC50 at Beta-secretase 1 [1] turned out to be 220 nM. Moreover, on Beta-secretase 1 [2], the EC50 is 480 nM and the inhibition came to 75%.
The corresponding values for `Fc1ccc(-c2cnc(-c3cccc(-c4cnc(-c5c[nH]c6cc(OC(F)(F)F)ccc56)[nH]4)c3)[nH]2)cc1` are 180 nM, 670 nM and 77%.
The corresponding values for `O=C(Nc1ccc(F)cc1)c1cccc(-c2cnc(-c3c[nH]c4ccccc34)[nH]2)c1` are 98 nM, 1330 nM and 69%.
